CCR6 antagonist: blocks CCL20-driven beta-arrestin recruitment at human CCR6. CHO-K1 CCR6 PathHunter beta-arrestin, luminescence, CCL20-stimulated. inhibition, % at 20 µM. actives 0.49% (n = 340,000);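 active means compounds whose inhibition of the agonist-driven luminescence signal at 20 µM reaches about 50%, limit read from the data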;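 further: cells stimulated with CCL20 at 14 nM final; plate controls were DMSO with CCL20 for no effect and DMSO without agonist for full effect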
APJ antagonist: APJ receptor antagonism | P35414 | inhibition, % at 20 µM | CHO-K1 APJ beta-arrestin complementation, luminescence | AID 2521 | actives 0.32% (n = 330,000);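 active means inhibition above about 40% at 20 µM, limit read from the data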;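 further: cells challenged with 10 nM apelin-13 agonist together with compound; plate controls were apelin-13 plus DMSO wells for no effect and DMSO wells lacking apelin-13 for full effect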
APJ ag: activates the human apelin receptor APJ; P35414; CHO-K1 APJ PathHunter beta-arrestin, luminescence; 0% DMSO wells, 100% apelin; activation, % at 20 µM; actives 0.11% (n = 330,000); AID 2520;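 active means activation more than six SD over the plate average, tested at 20 µM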;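 further: 0% = DMSO alone and 100% = apelin-13 at 10 nM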
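Incubation: overnight seeding, 90 min compound at 25 °C, 1 h detection; test system: PathHunter CHO-K1 APJ (AGTRL-1) beta-arrestin reporter cells; amount: 1000 cells/well; doses: one dose, 20 µM compound, 1% DMSO; measured by: beta-gal luminescence; measure: agonist-driven arrestin binding to APJ; benchmarks: negative DMSO alone, positive Apelin-13 at 10 nM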
CXCR6 block: CXCR6 (human) receptor inhibition; CHO-K1 PathHunter CXCR6 beta-arrestin, luminescence; actives 0.36% (n = 360,000); O00574; inhibition, % at 20 µM; in the data active means inhibition above about 34%, passing the limit was not always enough;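 further: antagonist mode with CXCL16 agonist at 10 nM final; 0% = 10 nM CXCL16 with DMSO and 100% = unstimulated wells without agonist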
EBI2 antag: blocks human EBI2 receptor beta-arrestin signaling | P32249 | EBI2 beta-arrestin recruitment, luminescence, 7a,25-OHC stimulated | inhibition, % at 5 µM | actives 0.81% (n = 360,000); in the data active means inhibition above about 38%;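 further: enzyme fragment complementation signal reports receptor beta-arrestin coupling in cells; 0% = agonist plus DMSO wells and 100% = wells without agonist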
Target sequence (P32249 whole entry, looked up, the tested form may be a part): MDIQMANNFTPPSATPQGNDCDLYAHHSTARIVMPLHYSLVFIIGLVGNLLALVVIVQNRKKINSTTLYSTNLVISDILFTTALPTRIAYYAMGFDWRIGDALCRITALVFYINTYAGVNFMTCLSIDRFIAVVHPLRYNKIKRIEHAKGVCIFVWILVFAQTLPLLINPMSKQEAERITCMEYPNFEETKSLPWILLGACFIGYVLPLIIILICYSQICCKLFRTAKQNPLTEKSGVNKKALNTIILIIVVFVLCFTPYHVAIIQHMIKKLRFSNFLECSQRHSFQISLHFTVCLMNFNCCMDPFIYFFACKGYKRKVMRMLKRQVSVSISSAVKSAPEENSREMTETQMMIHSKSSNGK
HTR2A ag: activates the mouse 5-HT2A serotonin receptor; P35363; actives 0.66% (n = 360,000); AID 624169; CHO-K1 mHTR2A beta-arrestin complementation, luminescence; percent of 30 µM serotonin response; activation, % at 7.6 µM;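 active means activation above a run cutoff, the mean activation of all tested compounds plus 3 SD, cut at about 14% in these data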;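 further: 0% = plate median of compound wells and 100% = 30 µM serotonin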
EBI2 antag conf: confirmation of human EBI2 receptor antagonists. shares compounds with EBI2 antag. EBI2 beta-arrestin luminescence, 7a,25-OHC antagonism. inhibition, % at 5 µM. actives 29% (n = 2,400). AID 651997;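 active means inhibition of at least 50%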
EBI2 agonist: counter-screen for EBI2 antagonists: EBI2 agonist activity; shares compounds with EBI2 antag; EBI2-expressing cells, agonist mode, luminescence, 60 min; 0% vehicle, 100% 7α,25-dihydroxycholesterol control; activation, % at 5 µM; 2,400 tested, under 10 active;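 active means activation of at least 50%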
bGal cs: inhibits E. coli beta-galactosidase, counter-screen for EBI2 antagonists; shares compounds with EBI2 antag; purified beta-galactosidase, luminescent Galacton Star, 15 min; inhibition, % at 5 µM; actives 1% (n = 2,400);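 active means replicate-average signal at least 3 plate SD below neutral wells, shown as high inhibition, flagging enzyme-inhibiting false positives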;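 further: 0% = DMSO wells with enzyme and 100% = wells lacking enzyme; higher means stronger loss of beta-gal luminescence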
* marks the source's active call; other numbers are inactive results. Sampled rows, rich in hits. Any-hit rate of the full collection: about 2.2%.

What do the screens show for `COc1ccc(CN(C(=O)c2snc(C(N)=O)c2N)C(C(=O)NC2CCCC2)c2ccc(OC)c(OC)c2)cc1` (stereo not given)?
CCR6 antagonist: 11; APJ antagonist: -9; APJ ag: -2; CXCR6 block: 6; EBI2 antag: 1; HTR2A ag: -2

What do the screens show for `CCOc1cc(/C=N/NC(=O)c2ccc(CN3CCOCC3)cc2)ccc1OCc1ccccc1`?
CCR6 antagonist: -4; APJ antagonist: -3; APJ ag: 4; CXCR6 block: 1; EBI2 antag: 55*; HTR2A ag: 3; EBI2 antag conf: 60*; EBI2 agonist: -1; bGal cs: -20

How did COc1ccc(CCC(=O)N2CCN(C3CCCCC3)CC2)cc1 do in these assays?
CCR6 antagonist: 3; APJ antagonist: 5; APJ ag: -4; CXCR6 block: -2; EBI2 antag: 45*; HTR2A ag: -1; EBI2 antag conf: 15; EBI2 agonist: -1; bGal cs: -8

How did Cc1ccccc1Oc1nc2c(C)cccn2c(=O)c1/C=C(\C#N)C(=O)Nc1c(C)n(C)n(-c2ccccc2)c1=O do in these assays?
CCR6 antagonist: 13; APJ antagonist: -15; APJ ag: -1; CXCR6 block: -1; EBI2 antag: 65*; HTR2A ag: -2; EBI2 antag conf: 61*; EBI2 agonist: 1; bGal cs: 10

How did COc1cccc(CN2CCN(C(=O)c3ccc(-c4ccccc4)cc3)CC2)c1 do in these assays?
CCR6 antagonist: -5; APJ antagonist: -7; APJ ag: -2; CXCR6 block: 13; EBI2 antag: 78*; HTR2A ag: -1; EBI2 antag conf: 45; EBI2 agonist: 1; bGal cs: 9

What do the screens show for `COc1ccc(CCN2CC(C(=O)N(C)CCOc3ccccc3)CCC2=O)cc1` (stereo not given)?
CCR6 antagonist: 8; APJ antagonist: 24; APJ ag: 1; CXCR6 block: -7; EBI2 antag: 42; HTR2A ag: 4

Results for CC(C)(C)N1C(=O)c2ccccc2NC(=O)C1C(=O)NCCc1ccccc1 (stereo not given) ?
EBI2 antag: -7; HTR2A ag: -3

How did Cc1cc(C)c(OCC(=O)N2CC=C(c3ccccc3)CC2)c(C)c1 do in these assays?
CCR6 antagonist: 2; APJ antagonist: 2; APJ ag: -2; CXCR6 block: 1; EBI2 antag: 60*; HTR2A ag: -1; EBI2 antag conf: 71*; EBI2 agonist: 4; bGal cs: -3

How did COc1ccc(N(CC(=O)NCCSCc2ccc(Cl)cc2)S(C)(=O)=O)cc1Cl do in these assays?
CCR6 antagonist: 12; APJ antagonist: 16; APJ ag: -1; CXCR6 block: 1; EBI2 antag: 46*; HTR2A ag: -4; EBI2 antag conf: 33; EBI2 agonist: 0; bGal cs: 8

What do the screens show for `Cc1nc(CSc2ccc(Cl)cc2)cc(NCc2ccccc2)n1`?
CCR6 antagonist: 11; APJ antagonist: 5; APJ ag: -1; CXCR6 block: -4; EBI2 antag: 47*; HTR2A ag: -9; EBI2 antag conf: 20; EBI2 agonist: 0; bGal cs: -1

Results for COc1ccc(C2=CC(=O)CC(c3ccccc3)C2)cc1 (stereo not given) ?
CCR6 antagonist: 15; APJ antagonist: 14; APJ ag: 0; CXCR6 block: 9; EBI2 antag: 26; HTR2A ag: 0

What do the screens show for `Cc1ccc(S(=O)(=O)N2CCC(=O)N([C@H](COC(=O)Nc3ccccc3)Cc3ccccc3)CC2)cc1`?
CXCR6 block: -4; EBI2 antag: 8; HTR2A ag: -3

How did C=CCn1c(SCc2c(C)noc2C)nc2ccccc2c1=O do in these assays?
CCR6 antagonist: 8; APJ antagonist: -20; APJ ag: -7; CXCR6 block: 1; EBI2 antag: 5; HTR2A ag: -4

Source: PubChem BioAssay
